Active and inactive are the calls of the source. No cut-off for these calls is given here.
Legend:
[1] = Cytotoxicity against patient-derived U3013MG cells assessed as reduction in cell viability after 48 hrs by Celltiter-Glo reagent based assay; type: functional; conditions: Homo sapiens
[2] = Cytotoxicity against patient-derived U3013MG cells assessed as reduction in cell viability by Celltiter-Glo reagent based assay; type: functional; conditions: Homo sapiens
[3] = Toxicity in NMRI mouse assessed as drug tolerance at 20 mg/kg, po administered as single dose through gavage up to 144 hrs; type: organism-based; conditions: in vivo
[4] = Half life in NMRI mouse plasma at 2 mg/kg, iv administered as single dose by UPLC-MS/MS analysis; type: ADME, organism-based
In short: (§1)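 Single dose to male NMRI mice, i.v. tail vein under light isoflurane or p.o. gavage without anesthesia. Blood by orbital plexus into EDTA, plasma by centrifugation at +4 °C; brains homogenized in 4 mL PBS (pH 7.4) per g. Sampled 15 min to 144 h, n = 3 per time point. UPLC-MS/MS with internal standard; noncompartmental analysis of composite mean profiles using nominal times and doses.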

[5] = Tlast in NMRI mouse plasma at 2 mg/kg, iv administered as single dose by UPLC-MS/MS analysis; type: ADME, organism-based; conditions: in vivo; in short: as §1
[6] = Cmax in NMRI mouse brain at 2 mg/kg, iv administered as single dose measured after 144 hrs by UPLC-MS/MS analysis; type: ADME, organism-based; design: dose 2 mg/kg, route intravenous; in short: as §1
[7] = Cmax in NMRI mouse brain at 20 mg/kg, po administered as single dose through gavage measured after 144 hrs by UPLC-MS/MS analysis; type: ADME, organism-based; design: dose 20 mg/kg, route oral; in short: as §1
[8] = Fraction unbound in NMRI mouse plasma at 5 uM by LC-MS based equilibrium dialysis method; type: ADME, cell-free
In short: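 Equilibrium dialysis across a semipermeable membrane, 100% mouse plasma against pH 7.4 buffer, 5 μM compound at 0.5% final DMSO, 37 °C. Both sides sampled after equilibration. Duplicate incubations, reported as averages.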

[9] = Half life in NMRI mouse brain at 2 mg/kg, iv administered as single dose by UPLC-MS/MS analysis; type: ADME, organism-based; in short: as §1
[10] = AUClast in NMRI mouse brain at 20 mg/kg, po administered as single dose through gavage measured after 144 hrs by UPLC-MS/MS analysis; type: ADME, organism-based; design: dose 20 mg/kg, time < 144 hr, route oral; in short: as §1
[11] = AUClast in NMRI mouse plasma at 20 mg/kg, po administered as single dose through gavage measured up to 144 hrs post dose by UPLC-MS/MS analysis; type: ADME, organism-based; design: dose 20 mg/kg, time < 144 hr, route oral; in short: as §1
[12] = Tlast in NMRI mouse plasma at 20 mg/kg, po administered as single dose through gavage by UPLC-MS/MS analysis; type: ADME, organism-based; conditions: in vivo; in short: as §1
[13] = Systemic toxicity in NMRI mouse at 20 mg/kg, po administered as single dose through gavage up to 144 hrs; type: organism-based; conditions: in vivo
[14] = Half life in NMRI mouse brain at 20 mg/kg, po administered as single dose through gavage by UPLC-MS/MS analysis; type: ADME, organism-based; in short: as §1
[15] = Systemic toxicity in NMRI mouse at 2 mg/kg, iv administered as single dose up to 144 hrs; type: organism-based; conditions: in vivo
[16] = CNS toxicity in NMRI mouse at 20 mg/kg, po administered as single dose through gavage up to 144 hrs; type: organism-based; conditions: in vivo
[17] = Tlast in NMRI mouse brain at 20 mg/kg, po administered as single dose through gavage by UPLC-MS/MS analysis; type: ADME, organism-based; conditions: in vivo; in short: as §1
[18] = AUClast in NMRI mouse brain at 2 mg/kg, iv administered as single dose measured after 144 hrs by UPLC-MS/MS analysis; type: ADME, organism-based; design: dose 2 mg/kg, time < 144 hr, route intravenous; in short: as §1
[19] = Oral bioavailability in NMRI mouse brain at 20 mg/kg administered as single dose through gavage measured after 144 hrs by UPLC-MS/MS analysis; type: ADME, organism-based; in short: as §1
[20] = AUClast in NMRI mouse plasma at 2 mg/kg, iv administered as single dose measured up to 144 hrs post dose by UPLC-MS/MS analysis; type: ADME, organism-based; design: time < 144 hr, dose 2 mg/kg, route intravenous; in short: as §1
[21] = Half life in NMRI mouse plasma at 20 mg/kg, po administered as single dose through gavage by UPLC-MS/MS analysis; type: ADME, organism-based; in short: as §1
[22] = Toxicity in NMRI mouse assessed as drug tolerance at 2 mg/kg, iv administered as single dose up to 144 hrs; type: organism-based; conditions: in vivo
[23] = CNS toxicity in NMRI mouse at 2 mg/kg, iv administered as single dose up to 144 hrs; type: organism-based; conditions: in vivo
[24] = Tlast in NMRI mouse brain at 2 mg/kg, iv administered as single dose by UPLC-MS/MS analysis; type: ADME, organism-based; conditions: in vivo; in short: as §1
U3013MG [25] = experiment: Antitumor activity against GFP-labeled human U3013MG cells orthotopically xenografted in 2 days post fertilized zebra fish embryo assessed as reduction in tumor cells at 30 uM measured 6 days post transplantation by fluorescence assay; type: functional, cell-based
In short: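 U3013 cells labeled with Cell Tracker Green; about 3000 cells injected into the brain ventricle of 2 dpf Mitfa-morpholino larvae. Three embryos per well in 200 μL egg water holding compound or 0.1% DMSO, renewed every 6 h. Imaged 6 days post-transplantation; tumor burden from GFP fluorescence intensity and counts of larvae with grafted cells.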

[26] = Ratio of drug level in NMRI mouse brain to plasma at 2 mg/kg, iv or 20 mg/kg, po administered as single dose through gavage measured up to 144 hrs post dose by UPLC-MS/MS analysis; type: ADME, organism-based; conditions: brain and plasma, read-out: BPR; in short: as §1
[27] = Toxicity in 2 days post fertilized zebra fish embryo orthotopically xenografted with GFP-labeled human U3013MG cells assessed as larval development defect at 30 uM; design: species or system Danio rerio; conditions: zebrafish, 48 h
U3013MG [28] = experiment: Cytotoxicity against patient-derived U3013MG cells assessed as induction of catastrophic vacuolization at 5 uM after 4 to 8 hrs by light microscopy; type: functional, cell-based; conditions: Homo sapiens
In short: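 U3013 glioblastoma cells in 384-well plates were examined by light microscopy at 4 h intervals for large lucent intracellular vacuoles, with bright-field imaging at 37 °C, 5% CO2.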

[29] = Toxicity in 2 days post fertilized zebra fish embryo assessed as effect on larval development up to 50 uM; design: species or system Danio rerio; conditions: zebrafish, 48 h
In short: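 Zebrafish embryos were exposed to rising concentrations up to 50 μM or to vehicle, and larval development was scored visually at 2 days post-fertilization.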

Compound: OC(c1cc(-c2ccncc2)nc2ccccc12)C1CCCCN1 (stereo not given)
- IC50 [1]: > 50 µM

Compound: OC(c1cc(-c2cncnc2)nc2ccccc12)C1CCCCN1 (stereo not given)
- IC50 [1]: > 50 µM

Compound: Cc1ccc(-c2cc(C(O)C3CCCCN3)c3ccccc3n2)o1 (stereo not given)
- IC50 [1]: > 50 µM

Compound: CCCN(CCC)C(=O)c1ccc(-c2cc([C@@H](O)[C@@H]3CCCCN3)c3ccccc3n2)cc1 (relative stereo)
- IC50 [1]: 35.4 µM

Compound: OC(c1cc(-c2ccc(Cl)cc2)nc2ccccc12)C1CCCCN1 (stereo not given)
- IC50 [2]: 3.14 µM

Compound: O[C@@H](c1cc(-c2ccc(Cl)cc2)nc2ccccc12)[C@H]1CCCCN1
- Activity [3]: Non-Toxic
- half-life [4]: 2880 min
- Tlast [5]: 144 h
- Cmax [6]: 777 ng/mL
- Cmax [7]: 1490 ng/mL
- fraction unbound at 5 µM [8]: 0.0059
- half-life [9]: 2.79 days
- AUC(0-t) at 144 h [10]: 157 µg·h/mL
- AUC(0-t) at 144 h [11]: 183 µg·h/mL
- Tlast [12]: 144 h
- Activity [13]: Non-Toxic
- half-life [14]: 4 days
- Activity [15]: Non-Toxic
- Activity [16]: Non-Toxic
- Tlast [17]: 144 h
- AUC(0-t) at 144 h [18]: 12200 ng·h/mL
- bioavailability [19]: 89%
- AUC(0-t) at 144 h [20]: 14100 ng·h/mL
- half-life [21]: 2.88 days
- Activity [22]: Non-Toxic
- Activity [23]: Non-Toxic
- Tlast [24]: 144 h
- IC50 [1]: 3.46 µM

Compound: O[C@H](c1cc(-c2ccc(Cl)cc2)nc2ccccc12)[C@@H]1CCCCN1
- Activity [3]: Non-Toxic
- Activity (U3013MG [25]): Active
- Tlast [5]: 144 h
- Cmax [6]: 1970 ng/mL
- Cmax [7]: 4840 ng/mL
- Kp at 144 h [26]: 2
- fraction unbound at 5 µM [8]: 0.0137
- half-life [9]: 3 days
- Activity [27]: Non-Toxic
- AUC(0-t) at 144 h [10]: 400 µg·h/mL
- AUC(0-t) at 144 h [11]: 246 µg·h/mL
- Tlast [12]: 144 h
- Activity [13]: Non-Toxic
- Activity (U3013MG [28]): Active
- half-life [14]: 2.71 days
- Activity [15]: Non-Toxic
- Activity [16]: Non-Toxic
- Tlast [17]: 144 h
- AUC(0-t) at 144 h [18]: 53100 ng·h/mL
- bioavailability [19]: 75.2%
- Activity [29]: Non-Toxic
- AUC(0-t) at 144 h [20]: 62000 ng·h/mL
- half-life [21]: 3.38 days
- Activity [22]: Non-Toxic
- Activity [23]: Non-Toxic
- Tlast [24]: 144 h
- IC50 [1]: 3.79 µM

Compound: OC(c1cc(-c2ccc[nH]2)nc2ccccc12)C1CCCCN1 (stereo not given)
- IC50 [1]: > 50 µM

Compound: OC(c1cc(-c2ccsc2)nc2ccccc12)C1CCCCN1 (stereo not given)
- IC50 [1]: 26.5 µM

Compound: Cc1ccc(-c2cc([C@@H](O)[C@@H]3CCCCN3)c3ccccc3n2)cc1C#N (relative stereo)
- IC50 [1]: 32.1 µM

Compound: O[C@H](c1cc(-c2ccc(C(F)(F)F)nc2)nc2ccccc12)[C@@H]1CCCCN1 (relative stereo)
- IC50 [1]: 38 µM

Compound: O[C@H](c1cc(-c2ccc(C(F)(F)F)cc2)nc2ccccc12)[C@@H]1CCCCN1 (relative stereo)
- IC50 [1]: 13.5 µM

Compound: O[C@H](c1cc(-c2ccc(Cl)cc2)nc2ccccc12)[C@H]1CCCCN1 (single isomer, unassigned)
- Activity (U3013MG [28]): inactive
- IC50 [1]: 10.5 µM

Compound: O[C@@H](c1cc(-c2ccc(Cl)cc2)nc2ccccc12)[C@@H]1CCCCN1 (single isomer, unassigned)
- Activity (U3013MG [28]): inactive
- IC50 [1]: 9.91 µM

Compound: Cc1noc(C)c1-c1cc(C(O)C2CCCCN2)c2ccccc2n1 (stereo not given)
- IC50 [1]: > 50 µM

Source: ChEMBL document CHEMBL4428101, “The Oncolytic Efficacy and in Vivo Pharmacokinetics of [2-(4-Chlorophenyl)quinolin-4-yl](piperidine-2-yl)methanol (Vacquinol-1) Are Governed by Distinct Stereochemical Features” (J Med Chem, 2016)
